Calls of active or inactive are those of the source. The calls are words filed in the database; no cut-off is given here.
Assays:
Mus musculus [1] = assay: Acute toxicity in Swiss albino mouse assessed as lethal effect at 25 mg/kg/day, po after 72 hrs; type: organism-based; parameters: route oral; details: in vivo
Method in brief: (§1)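 Oral single dose suspended in 0.5% carboxymethylcellulose, given after a 24 h fast; food and water returned 1 h after dosing. Vehicle-only controls. Mice observed at 1 h, then once daily for 72 h, for toxic signs and mortality.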

Mus musculus [2] = assay: Antiinflammatory activity against carrageenan-induced paw edema in Swiss albino mouse assessed as swelling thickness at 50 mg/kg, po after 180 mins; type: functional
Method in brief: (§2)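 Oral dosing in 0.5% CMC; vehicle to controls. Then carrageenan (0.5 mg/25 ll, freshly suspended in 154 mM saline) injected into the right hind paw subplantar tissue; saline into the left paw. Right-left footpad thickness difference measured by dial gauge calliper every 90 min over 6 h. Inhibition % is relative to vehicle control. n = 6; mean ± SEM.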

Mus musculus [3] = assay: Antiinflammatory activity against carrageenan-induced paw edema in Swiss albino mouse assessed as swelling thickness at 200 mg/kg, po after 360 mins; type: functional; method in brief: as §2
Mus musculus [4] = assay: Antiinflammatory activity against carrageenan-induced paw edema in Swiss albino mouse assessed as swelling thickness at 25 mg/kg, po after 180 mins; type: functional; method in brief: as §2
Mus musculus [5] = assay: Inhibition of p-benzoquinone-induced writhing in Swiss albino mouse at 200 mg/kg, po relative to control; type: functional
Method in brief: (§3)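 Mice, n = 6 per group, dosed orally with a suspension in 0.5% sodium CMC. 60 min later, 0.1 ml/10 g of 2.5% […] p-benzoquinone in distilled water given ip. Abdominal writhes counted per animal for 15 min, starting 5 min after injection. Expressed as % change in mean writhing count versus vehicle controls.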

Mus musculus [6] = assay: Gastric-ulcerogenic effect in Swiss albino mouse assessed as lesions at 25 mg/kg, po; type: functional, organism-based; parameters: dose 25 mg/kg
Method in brief: (§4)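 Mice killed under deep ether anesthesia 3 h after the writhing test; the oral dose in 0.5% CMC was the one used in that test. Stomachs removed, opened along the great curvature and examined under a dissecting microscope for lesions or bleeding. Reported as ratio of ulceration; n = 6.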

Mus musculus [7] = assay: Antiinflammatory activity against carrageenan-induced paw edema in Swiss albino mouse assessed as swelling thickness at 25 mg/kg, po after 90 mins; type: functional; method in brief: as §2
Mus musculus [8] = assay: Antiinflammatory activity against carrageenan-induced paw edema in Swiss albino mouse assessed as swelling thickness at 50 mg/kg, po after 270 mins; type: functional; method in brief: as §2
Mus musculus [9] = assay: Antiinflammatory activity against carrageenan-induced paw edema in Swiss albino mouse assessed as swelling thickness at 200 mg/kg, po after 270 mins; type: functional; method in brief: as §2
Mus musculus [10] = assay: Inhibition of carrageenan-induced paw edema in Swiss albino mouse at 100 mg/kg, po after 180 mins relative to control; type: functional; details: 3 h; method in brief: as §2
Mus musculus [11] = assay: Acute toxicity in Swiss albino mouse assessed as lethal effect at 100 mg/kg/day, po after 72 hrs; type: organism-based; parameters: route oral; details: in vivo; method in brief: as §1
Mus musculus [12] = assay: Antiinflammatory activity against carrageenan-induced paw edema in Swiss albino mouse assessed as swelling thickness at 25 mg/kg, po after 360 mins; type: functional; method in brief: as §2
Mus musculus [13] = assay: Analgesic activity against p-benzoquinone-induced abdominal constriction in Swiss albino mouse assessed as number of writhings at 25 mg/kg, po; type: functional, Abdomen
Method in brief: (§5)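 Test samples given orally in 0.5% CMC; vehicle to controls. 60 min later, 2.5% (v/v) p-benzoquinone in distilled water, 0.1 ml/10 g, given i.p. Mice housed singly; writhes counted for 15 min starting 5 min after injection. Activity is % change from vehicle controls. n = 6; mean ± SEM.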

Mus musculus [14] = assay: Analgesic activity against p-benzoquinone-induced abdominal constriction in Swiss albino mouse assessed as number of writhings at 100 mg/kg, po; type: functional, Abdomen; method in brief: as §5
Mus musculus [15] = assay: Inhibition of carrageenan-induced paw edema in Swiss albino mouse at 100 mg/kg, po after 90 mins relative to control; type: functional; details: 1.5 h; method in brief: as §2
Mus musculus [16] = assay: Inhibition of p-benzoquinone-induced writhing in Swiss albino mouse at 50 mg/kg, po relative to control; type: functional; method in brief: as §3
Mus musculus [17] = assay: Antiinflammatory activity against carrageenan-induced paw edema in Swiss albino mouse assessed as swelling thickness at 100 mg/kg, po after 360 mins; type: functional; method in brief: as §2
Mus musculus [18] = assay: Inhibition of carrageenan-induced paw edema in Swiss albino mouse at 50 mg/kg, po after 360 mins relative to control; type: functional; details: 6 h
Method in brief: (§6)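 Mice, n = 6 per group. Test agent given orally as a suspension in 0.5% sodium CMC in distilled water; controls received vehicle only. Afterwards, 0.5 mg/25 ll carrageenan in saline (154 mM NaCl) injected subplantar into the right hind paw, saline into the left. Right-minus-left footpad thickness measured by dial gauge caliper every 90 min for 6 h. Inhibition is relative to vehicle-control group means.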

Mus musculus [19] = assay: Acute toxicity in Swiss albino mouse assessed as lethal effect at 50 mg/kg/day, po after 72 hrs; type: organism-based; parameters: route oral; details: in vivo; method in brief: as §1
Mus musculus [20] = assay: Analgesic activity against p-benzoquinone-induced abdominal constriction in Swiss albino mouse assessed as number of writhings at 200 mg/kg, po; type: functional, Abdomen; method in brief: as §5
Mus musculus [21] = assay: Inhibition of carrageenan-induced paw edema in Swiss albino mouse at 50 mg/kg, po after 270 mins relative to control; type: functional; details: 4.5 h; method in brief: as §6
Mus musculus [22] = assay: Antiinflammatory activity against carrageenan-induced paw edema in Swiss albino mouse assessed as swelling thickness at 25 mg/kg, po after 270 mins; type: functional; method in brief: as §2
Mus musculus [23] = assay: Inhibition of carrageenan-induced paw edema in Swiss albino mouse at 100 mg/kg, po after 360 mins relative to control; type: functional; details: 6 h; method in brief: as §2
Mus musculus [24] = assay: Inhibition of p-benzoquinone-induced writhing in Swiss albino mouse at 25 mg/kg, po relative to control; type: functional; method in brief: as §3
Mus musculus [25] = assay: Gastric-ulcerogenic effect in Swiss albino mouse assessed as lesions at 50 mg/kg, po; type: functional, organism-based; parameters: dose 50 mg/kg; method in brief: as §4
Mus musculus [26] = assay: Inhibition of carrageenan-induced paw edema in Swiss albino mouse at 50 mg/kg, po after 90 mins relative to control; type: functional; details: 1.5 h; method in brief: as §6
Mus musculus [27] = assay: Antiinflammatory activity against carrageenan-induced paw edema in Swiss albino mouse assessed as swelling thickness at 200 mg/kg, po after 90 mins; type: functional; method in brief: as §2
Mus musculus [28] = assay: Antiinflammatory activity against carrageenan-induced paw edema in Swiss albino mouse assessed as swelling thickness at 100 mg/kg, po after 90 mins; type: functional; method in brief: as §2
Mus musculus [29] = assay: Acute toxicity in Swiss albino mouse assessed as lethal effect at 200 mg/kg/day, po after 72 hrs; type: organism-based; parameters: route oral; details: in vivo; method in brief: as §1
Mus musculus [30] = assay: Antiinflammatory activity against carrageenan-induced paw edema in Swiss albino mouse assessed as swelling thickness at 200 mg/kg, po after 180 mins; type: functional; method in brief: as §2
Mus musculus [31] = assay: Antiinflammatory activity against carrageenan-induced paw edema in Swiss albino mouse assessed as swelling thickness at 50 mg/kg, po after 360 mins; type: functional; method in brief: as §2
Mus musculus [32] = assay: Antiinflammatory activity against carrageenan-induced paw edema in Swiss albino mouse assessed as swelling thickness at 50 mg/kg, po after 90 mins; type: functional; method in brief: as §2
Mus musculus [33] = assay: Gastric-ulcerogenic effect in Swiss albino mouse assessed as lesions at 100 mg/kg, po; type: functional, organism-based; parameters: dose 100 mg/kg; method in brief: as §4
Mus musculus [34] = assay: Inhibition of carrageenan-induced paw edema in Swiss albino mouse at 50 mg/kg, po after 180 mins relative to control; type: functional; details: 3 h; method in brief: as §2
Mus musculus [35] = assay: Antiinflammatory activity against carrageenan-induced paw edema in Swiss albino mouse assessed as swelling thickness at 100 mg/kg, po after 180 mins; type: functional; method in brief: as §2
Mus musculus [36] = assay: Inhibition of p-benzoquinone-induced writhing in Swiss albino mouse at 100 mg/kg, po relative to control; type: functional; method in brief: as §3
Mus musculus [37] = assay: Antiinflammatory activity against carrageenan-induced paw edema in Swiss albino mouse assessed as swelling thickness at 100 mg/kg, po after 270 mins; type: functional; method in brief: as §2
Mus musculus [38] = assay: Analgesic activity against p-benzoquinone-induced abdominal constriction in Swiss albino mouse assessed as number of writhings at 50 mg/kg, po; type: functional, Abdomen; method in brief: as §5
Mus musculus [39] = assay: Inhibition of carrageenan-induced paw edema in Swiss albino mouse at 100 mg/kg, po after 270 mins relative to control; type: functional; details: 4.5 h; method in brief: as §2

## CCS(=O)(=O)c1nc(-c2ccc(Br)cc2)n[nH]1
Mus musculus [1]
  Activity: Non-toxic
Mus musculus [2]
  Activity: 43.5 10^-2mm
Mus musculus [3]
  Activity: 76.2 10^-2mm
Mus musculus [4]
  Activity: 62.8 10^-2mm
Mus musculus [5]
  inhibition in vivo at 200 mg/kg: 1.6%
Mus musculus [6]
  Activity: Active
Mus musculus [7]
  Activity: 54.6 10^-2mm
Mus musculus [8]
  Activity: 49.1 10^-2mm
Mus musculus [9]
  Activity: 68.5 10^-2mm
Mus musculus [10]
  inhibition in vivo at 100 mg/kg: 25.6%
Mus musculus [11]
  Activity: Non-toxic
Mus musculus [12]
  Activity: 75.1 10^-2mm
Mus musculus [13]
  Activity: 40.9
Mus musculus [14]
  Activity: 35.2
Mus musculus [15]
  inhibition in vivo at 100 mg/kg: 28.3%
Mus musculus [16]
  inhibition in vivo at 50 mg/kg: 30.2%
Mus musculus [17]
  Activity: 49.9 10^-2mm
Mus musculus [18]
  inhibition in vivo at 50 mg/kg: 30%
Mus musculus [19]
  Activity: Non-toxic
Mus musculus [20]
  Activity: 50.6
Mus musculus [21]
  inhibition in vivo at 50 mg/kg: 24.2%
Mus musculus [22]
  Activity: 67.8 10^-2mm
Mus musculus [23]
  inhibition in vivo at 100 mg/kg: 27.5%
Mus musculus [24]
  inhibition in vivo at 25 mg/kg: 20.4%
Mus musculus [25]
  Activity: Active
Mus musculus [26]
  inhibition in vivo at 50 mg/kg: 35.2%
Mus musculus [27]
  Activity: 57.4 10^-2mm
Mus musculus [28]
  Activity: 32.1 10^-2mm
Mus musculus [29]
  Activity: Non-toxic
Mus musculus [30]
  Activity: 61.5 10^-2mm
Mus musculus [31]
  Activity: 50.4 10^-2mm
Mus musculus [32]
  Activity: 40.4 10^-2mm
Mus musculus [33]
  Activity: Active
Mus musculus [34]
  inhibition in vivo at 50 mg/kg: 26.8%
Mus musculus [35]
  Activity: 38.3 10^-2mm
Mus musculus [36]
  inhibition in vivo at 100 mg/kg: 25.6%
Mus musculus [37]
  Activity: 45.7 10^-2mm
Mus musculus [38]
  Activity: 35.9
Mus musculus [39]
  inhibition in vivo at 100 mg/kg: 22.3%

— ChEMBL document CHEMBL1142894, “Preparation of 5-aryl-3-alkylthio-l,2,4-triazoles and corresponding sulfones with antiinflammatory-analgesic activity” (Bioorg Med Chem, 2007)
